In ChEMBL document CHEMBL2177004, “Synthesis and SAR of b-annulated 1,4-dihydropyridines define cardiomyogenic compounds as novel inhibitors of TGFβ signaling” (J Med Chem, 2012):
Active and inactive are the calls of the source. The rule behind the calls is not given here.

Tests used:
HEK-293T = experiment: Inhibition of Activin receptor signaling in activin A-stimulated human HEK293T cells assessed as inhibition of SMAD activation at 2.5 uM after 2 to 22 hrs by dual Luciferase Assay; type: cell-based
How it was run: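 HEK-293T cells bulk co-transfected with an SBE-4–firefly luciferase reporter and a TK-driven Renilla plasmid for normalization, in DMEM with 2% FBS. After 12–14 h, cells were replated at 25,000/well in DMEM with 1% FBS and rested 2 h. Compound was then added with Activin A (10 ng/mL) for 20–22 h. Dual luciferase read-out was compared with DMSO, run in triplicate, with ≥2 independent experiments.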

J1 (Mus musculus) = experiment: Inhibition of mesoderm formation in mouse J1 cells carrying brachyury/T-GFP compound treated on day 1 measured on day 4 of differentiation by flow cytometry
[1] = Inhibition of calcium transients in mouse HL-1 cells after 10 mins using Fluo-4 by fluorescene assay; type: functional
How it was run: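 HL-1 murine atrial cells plated at 25,000/well on gelatin (0.02%)/fibronectin (5 μg/mL) in Claycomb medium with 10% FBS and 0.1 mM norepinephrine. Loaded with Hoechst 33342 and Fluo-4 for 30 min at 37 °C, then 30 min at room temperature. Washed with Tyrode's (pH 7.4); compound in Tyrode's 10 min at room temperature. 10 s videos at 33 frames/s; kinetic parameters from image analysis.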

TGF-beta receptor type-2 = TGF-beta receptor type-2 (Homo sapiens, UniProt P37173); experiment: Inhibition of TGBR2 signaling in human HEK293T cells assessed as inhibition of SMAD activation after 2 to 22 hrs by dual Luciferase Assay; type: cell-based, HEK-293T
CGR8 [2] = experiment: Promotion of cardiogenesis in mouse CGR8 cells carrying Myh6-GFP compound treated at 2.5 uM on days 3 to 5 measured on day 10 post differentiation by GFP reporter assay; type: functional, cell-based
How it was run: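 CGR8 mESCs carrying a Myh6 (α-MHC)-GFP reporter seeded in LIF-free high-glucose DMEM with 10% FBS to differentiate. Compound given on days 3–5; α-MHC-GFP fluorescence quantified by high-content imaging on day 10. Data normalized at lower concentrations.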

CGR8 [3] = experiment: Promotion of cardiogenesis in mouse CGR8 cells carrying Myh6-GFP compound treated at 5 uM on days 3 to 5 measured on day 10 post differentiation by GFP reporter assay; type: functional, cell-based
How it was run: (§1)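 Differentiation used CGR8 mESCs carrying a Myh6 (α-MHC)-GFP reporter, seeded in LIF-free high-glucose DMEM with 10% FBS. Compound was given on days 3–5 of differentiation. α-MHC-GFP fluorescence was quantified by high-content imaging on day 10, and data were normalized.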

CGR8 [4] = experiment: Inhibition of cardiogenesis in mouse CGR8 cells carrying Myh6-GFP compound treated at high concentration on days 3 to 5 measured on day 10 post differentiation by GFP reporter assay; type: functional, cell-based; how it was run: as §1
CGR8 [5] = experiment: Promotion of cardiogenesis in mouse CGR8 cells carrying Myh6-GFP compound treated at 1 to 5 uM on days 3 to 5 measured on day 10 post differentiation by GFP reporter assay; type: functional, cell-based; how it was run: as §1
[6] = target: T1, Activin receptor type-1C (Homo sapiens) (UniProt Q8NER5); conditions: 2.5 uM
T1 sequence (whole entry): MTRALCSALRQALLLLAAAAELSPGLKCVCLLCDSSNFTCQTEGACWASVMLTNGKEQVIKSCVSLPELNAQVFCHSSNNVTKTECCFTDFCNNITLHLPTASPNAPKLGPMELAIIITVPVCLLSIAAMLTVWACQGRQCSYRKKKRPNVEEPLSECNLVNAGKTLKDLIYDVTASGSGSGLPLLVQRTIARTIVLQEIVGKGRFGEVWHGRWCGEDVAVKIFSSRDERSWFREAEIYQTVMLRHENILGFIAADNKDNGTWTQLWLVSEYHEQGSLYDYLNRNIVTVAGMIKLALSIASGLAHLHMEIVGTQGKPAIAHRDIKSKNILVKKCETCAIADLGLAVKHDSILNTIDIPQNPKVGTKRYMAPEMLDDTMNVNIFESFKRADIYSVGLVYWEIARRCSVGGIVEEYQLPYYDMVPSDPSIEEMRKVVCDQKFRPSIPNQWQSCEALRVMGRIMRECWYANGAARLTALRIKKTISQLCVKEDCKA

[7] = target: T2, Activin receptor type-1B (Homo sapiens) (UniProt P36896); conditions: 2.5 uM
T2 sequence (whole entry): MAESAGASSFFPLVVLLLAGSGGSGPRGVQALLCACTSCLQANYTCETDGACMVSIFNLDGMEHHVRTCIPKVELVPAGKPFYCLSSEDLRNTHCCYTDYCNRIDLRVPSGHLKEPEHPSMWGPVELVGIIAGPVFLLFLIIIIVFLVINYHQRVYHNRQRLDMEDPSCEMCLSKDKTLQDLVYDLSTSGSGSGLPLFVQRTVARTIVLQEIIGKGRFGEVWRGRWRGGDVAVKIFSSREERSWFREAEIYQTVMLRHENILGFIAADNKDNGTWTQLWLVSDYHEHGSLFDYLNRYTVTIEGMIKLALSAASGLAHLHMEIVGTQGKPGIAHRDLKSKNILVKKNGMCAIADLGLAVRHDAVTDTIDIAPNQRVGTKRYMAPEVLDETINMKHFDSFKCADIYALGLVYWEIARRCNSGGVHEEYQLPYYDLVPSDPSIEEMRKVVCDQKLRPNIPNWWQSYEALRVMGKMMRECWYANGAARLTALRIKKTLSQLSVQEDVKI

Chain of TGF-beta receptor type-2 (P37173 whole entry): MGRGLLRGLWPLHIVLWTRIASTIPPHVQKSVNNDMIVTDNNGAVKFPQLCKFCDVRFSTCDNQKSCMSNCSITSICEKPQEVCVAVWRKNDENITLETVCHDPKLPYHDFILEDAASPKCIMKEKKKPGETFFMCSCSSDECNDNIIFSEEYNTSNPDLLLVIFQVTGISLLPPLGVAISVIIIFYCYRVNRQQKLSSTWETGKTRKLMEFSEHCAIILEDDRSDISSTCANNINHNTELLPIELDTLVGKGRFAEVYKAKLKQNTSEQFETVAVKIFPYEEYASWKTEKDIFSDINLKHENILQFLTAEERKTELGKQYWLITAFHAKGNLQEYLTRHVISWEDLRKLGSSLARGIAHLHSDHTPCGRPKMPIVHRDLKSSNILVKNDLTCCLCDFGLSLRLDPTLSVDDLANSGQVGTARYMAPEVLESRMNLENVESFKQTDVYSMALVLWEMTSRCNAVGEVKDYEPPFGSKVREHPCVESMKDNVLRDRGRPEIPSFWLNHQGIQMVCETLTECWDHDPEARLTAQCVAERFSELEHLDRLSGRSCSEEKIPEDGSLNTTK

## COC(=O)C1=C(C)NC2=C(C(=O)CC(C)(C)C2)C1c1cccc(-c2ccc3[nH]ccc3c2)c1 (single isomer, unassigned; (+))
HEK-293T
  inhibition: 55%
J1 (Mus musculus)
  inhibition: Active

## CCOC(=O)C1=C(C)NC2=C(C(=O)CC(C)(C)C2)C1c1ccc(-c2ccccc2)cc1 (stereo in doubt; (+)1) [listing 1 of 2 here]
[1]
  inhibition (INH): 44%
TGF-beta receptor type-2
  IC50: 0.46 µM

## CCCC1CC(=O)C2=C(C1)NC(C)=C(C(=O)OC)C2c1ccc(-c2ccccc2)cc1 (single isomer, unassigned; (+)) [listing 1 of 2 here]
[1]
  inhibition (INH): 58%

## COC(=O)C1=C(C)NC(C)=C(C(=O)OC)C1c1ccccc1[N+](=O)[O-] [NIFEDIPINE]
[1]
  inhibition (INH): 66%

## CCOC(=O)C1=C(C)NC2=C(C(=O)CC(C)(C)C2)C1c1ccc(-c2ccccc2)cc1 (racemic) [listing 1 of 2 here]
HEK-293T
  inhibition: 51%

## CCOC(=O)C1=C(C)NC2=C(C(=O)CC(C)(C)C2)C1c1ccc(-c2ccccc2)cc1 (racemic) [listing 2 of 2 here]
TGF-beta receptor type-2
  IC50: 0.85 µM

## COC(=O)C1=C(C)NC2=C(C(=O)CC(C)(C)C2)C1c1cccc(-c2ccc3[nH]ccc3c2)c1 (racemic)
HEK-293T
  inhibition: 24%

## CCCC1CC(=O)C2=C(C1)NC(C)=C(C(=O)OC)C2c1ccc(-c2ccccc2)cc1 (single isomer, unassigned; (-)) [listing 1 of 2 here]
J1 (Mus musculus)
  inhibition: Active
CGR8 [2]
  Activity: inactive

## CCOC(=O)C1=C(C)NC2=C(C(=O)CC(C)(C)C2)C1c1ccc(-c2ccccc2)cc1 (stereo in doubt; (+)1) [listing 2 of 2 here]
CGR8 [3]
  Activity: Active
HEK-293T
  inhibition: 49%
CGR8 [4]
  inhibition: Dose-dependent effect
CGR8 [5]
  Activity: Active
J1 (Mus musculus)
  inhibition: Active

## COC(=O)C1=C(C)NC2=C(C(=O)CC(C)(C)C2)C1c1cccc(-c2ccc3[nH]ccc3c2)c1 (single isomer, unassigned; (-))
HEK-293T
  inhibition: 68%

## CCOC(=O)C1=C(C)NC2=C(C(=O)CC(C)(C)C2)C1c1ccc(-c2ccccc2)cc1 (stereo in doubt; (-)1) [listing 1 of 2 here]
[1]
  inhibition (INH): 87%
TGF-beta receptor type-2
  IC50: 6.9 µM

## CCCC1CC(=O)C2=C(C1)NC(C)=C(C(=O)OC)C2c1ccc(-c2ccccc2)cc1 (single isomer, unassigned; (-)) [listing 2 of 2 here]
[1]
  inhibition (INH): 85%

## CCCC1CC(=O)C2=C(C1)NC(C)=C(C(=O)OC)C2c1ccc(-c2ccccc2)cc1 (single isomer, unassigned; (+)) [listing 2 of 2 here]
J1 (Mus musculus)
  inhibition: Active
CGR8 [2]
  Activity: Active

## NC(=O)c1ccc(-c2nc(-c3ccccn3)c(-c3ccc4c(c3)OCO4)[nH]2)cc1
[6]
  inhibition: 99%
[7]
  inhibition: 99%

## CCOC(=O)C1=C(C)NC2=C(C(=O)CC(C)(C)C2)C1c1ccc(-c2ccccc2)cc1 (stereo in doubt; (-)1) [listing 2 of 2 here]
HEK-293T
  inhibition: 41%
CGR8 [5]
  Activity: Active
J1 (Mus musculus)
  inhibition: Active
